Values after ≈ are worked out from the molar mass of the structure shown. Active and inactive are the calls of the source. The calls are words filed in the database; no cut-off is given here.
Legend:
[1] = Cytotoxicity against human A549 cells after 72 hrs by resazurin based fluorescence assay; assay type: cell-based; conditions: read-out: MIC
How it was run: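 Cytotoxicity read as MMIC, the MIC on the A549 cell line.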

[2] = Fraction unbound in human plasma at 20 uM after 18 hrs by equilibrium dialysis method; assay type: ADME, cell-free
[3] = test system: Mycobacterium tuberculosis; experiment: Antimycobacterial activity against Mycobacterium tuberculosis over expressing PimA after 5 days by standard microdilution method; assay type: functional; conditions: 120 h
Pseudomonas aeruginosa [4] = experiment: Antimicrobial activity against Pseudomonas aeruginosa ARC546 at 100 uM; assay type: functional, organism-based
How it was run: (§1)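 Nonmycobacterial panel of Candida albicans, Gram-negative and Gram-positive pathogens.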

Candida albicans = experiment: Antimicrobial activity against Candida albicans ARC527 at 100 uM; assay type: functional, organism-based; how it was run: as §1
Escherichia coli [5] = experiment: Antimicrobial activity against Escherichia coli ARC523 at 100 uM; assay type: functional, organism-based; how it was run: as §1
[6] = Permeability of the compound from basolateral to apical side in human Caco2 cells; assay type: ADME, cell-based; conditions: Caco-2, read-out: permeability
[7] = Inhibition of Mycobacterium smegmatis recombinant DprE1 using farnesylphosphoryl-beta-D-ribofuranose as substrate assessed as conversion of amplex red to resorufin after 30 mins; design: species or system Mycolicibacterium smegmatis
How it was run: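 Msm DprE1 (thioredoxin-6His fusion of Msm Rv3790) at 75 nM, preincubated 30 min with 10 μM FAD. Buffer: 50 mM glycylglycine pH 8.5, 200 mM potassium glutamate, 0.002% Brij-35, 2% DMSO, 25 °C. Started with 300 μM farnesylphosphoryl-β-D-ribofuranose, 0.01 mg/mL HRP and 50 μM Amplex Red.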

[8] = Octanol-water partition coefficient, log D of the compound by shake-flask method; assay type: physicochemical
[9] = Cmax in Wistar rat at 10 mg/kg, po; assay type: ADME, organism-based; design: dose 10 mg/kg, route oral; conditions: in vivo
How it was run: (§2)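 Male Wistar rats given a single dose, 2 mg/kg intravenously or 10 mg/kg orally. Plasma concentration followed over time, n = 2 per compound. Parameters taken from the plasma curves: C0 (iv), Cmax (oral), AUC0−∞, elimination half-life, plasma clearance, Vss and oral bioavailability.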

[10] = test system: Mycobacterium tuberculosis; experiment: Bactericidal activity against Mycobacterium tuberculosis H37Rv after 3 days relative to control; assay type: functional
[11] = test system: Mycolicibacterium smegmatis; experiment: Binding affinity to Mycobacterium smegmatis recombinant DprE1 assessed as dissociation constant
How it was run: (§3)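 Progress curves (fluorescence vs time) recorded at several inhibitor concentrations with 75 nM Msm DprE1 in the FAD/HRP/Amplex Red coupled assay, pH 8.5, 25 °C. A single-step reversible slow-binding model was fitted globally, with vs and vi fitted per concentration and koff and Kiapp shared. Half-life and residence time were derived from koff.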

[12] = test system: Mycobacterium tuberculosis; experiment: Bactericidal activity against Mycobacterium tuberculosis H37Rv after 7 days relative to control; assay type: functional
[13] = Intrinsic clearance in rat cryopreserved hepatocytes assessed per 10^6 cells at 1 uM up to 120 mins by LC-MS/MS analysis; assay type: ADME, cell-based, Hepatocyte; conditions: read-out: CLH
[14] = biological target: Voltage-gated inwardly rectifying potassium channel KCNH2 (Homo sapiens, UniProt Q12809); experiment: Inhibition of human ERG by medium-throughput electrophysiology
[15] = test system: Mycobacterium tuberculosis; experiment: Antimycobacterial activity against Mycobacterium tuberculosis H37Rv under hypoxic condition after 6 days by resazurin assay; assay type: functional; conditions: 144 h
Escherichia coli [16] = experiment: Antimicrobial activity against Escherichia coli ARC524 at 100 uM; assay type: functional, organism-based; how it was run: as §1
[17] = test system: Mycobacterium tuberculosis; experiment: Antimycobacterial activity against Mycobacterium tuberculosis over expressing TopA after 5 days by standard microdilution method; assay type: functional; conditions: 120 h
[18] = Initial plasma concentration in Wistar rat at 2 mg/kg, iv; assay type: ADME, organism-based; design: dose 2 mg/kg, route intravenous; how it was run: as §2
[19] = test system: Mycolicibacterium smegmatis; experiment: Antimicrobial activity against Mycobacterium smegmatis mc2155 at 100 uM; assay type: functional, organism-based; conditions: str. MC2 155
Klebsiella pneumoniae = experiment: Antimicrobial activity against Klebsiella pneumoniae ARC1865 at 100 uM; assay type: functional, organism-based; how it was run: as §1
[20] = Clearance in Wistar rat at 2 mg/kg, iv; assay type: ADME, organism-based; design: dose 2 mg/kg, route intravenous; conditions: in vivo; how it was run: as §2
Pseudomonas aeruginosa [21] = experiment: Antimicrobial activity against Pseudomonas aeruginosa ARC545 at 100 uM; assay type: functional, organism-based; how it was run: as §1
[22] = AUC (0 to infinity) in Wistar rat at 2 mg/kg, iv; assay type: ADME, organism-based; design: dose 2 mg/kg, route intravenous, time infinity; conditions: plasma; how it was run: as §2
Staphylococcus aureus = experiment: Antimicrobial activity against Staphylococcus aureus ARC517 at 100 uM; assay type: functional, organism-based; how it was run: as §1
[23] = test system: Mycobacterium tuberculosis; experiment: Antimycobacterial activity against Mycobacterium tuberculosis over expressing DprE1 after 5 days by standard microdilution method; assay type: functional; conditions: 120 h
[24] = test system: Mycolicibacterium smegmatis; experiment: Binding affinity to Mycobacterium smegmatis recombinant DprE1 assessed as half life; how it was run: as §3
[25] = test system: Mycolicibacterium smegmatis; experiment: Antimicrobial activity against Mycobacterium smegmatis ATCC 607 at 100 uM; assay type: functional, organism-based
[26] = Elimination half life in Wistar rat at 10 mg/kg, po; assay type: ADME, organism-based; design: dose 10 mg/kg, route oral; conditions: in vivo, read-out: beta t1/2 (converted); how it was run: as §2
[27] = Inhibition of Mycobacterium smegmatis DprE1 Y321H mutant using farnesylphosphoryl-beta-D-ribofuranose as substrate assessed as conversion of amplex red to resorufin after 30 mins; design: species or system Mycolicibacterium smegmatis
How it was run: (§4)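 Recombinant M. smegmatis DprE1 (thioredoxin-6His fusion), wild type or Y321H, 75 nM. Enzyme was preincubated 30 min in FAD assay mix: 50 mM glycylglycine pH 8.5, 200 mM potassium glutamate, 10 μM FAD, 0.002% Brij-35, 2% DMSO. Reaction was started with 300 μM farnesylphosphoryl-β-D-ribofuranose, 0.01 mg/mL HRP and 50 μM amplex red at 25 °C.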

[28] = Volume of distribution at steady state in Wistar rat at 2 mg/kg, iv; assay type: ADME, organism-based; design: dose 2 mg/kg, route intravenous; conditions: in vivo, read-out: Vdss; how it was run: as §2
[29] = test system: Mycobacterium tuberculosis; experiment: Antimycobacterial activity against Mycobacterium tuberculosis over expressing InhA after 5 days by standard microdilution method; assay type: functional; conditions: 120 h
[30] = Oral bioavailability in Wistar rat at 10 mg/kg; assay type: ADME, organism-based; conditions: in vivo; how it was run: as §2
Haemophilus influenzae [31] = experiment: Antimicrobial activity against Haemophilus influenzae ARC446 at 100 uM; assay type: functional, organism-based; how it was run: as §1
Streptococcus pneumoniae = experiment: Antimicrobial activity against Streptococcus pneumoniae ARC548 at 100 uM; assay type: functional, organism-based; how it was run: as §1
[32] = test system: Mycolicibacterium smegmatis; experiment: Binding affinity to Mycobacterium smegmatis recombinant DprE1 assessed as residence time; how it was run: as §3
[33] = test system: Mycolicibacterium smegmatis; experiment: Ratio of IC50 for Mycobacterium smegmatis DprE1 Y321H mutant to IC50 for Mycobacterium smegmatis recombinant wild type DprE1; how it was run: as §4
[34] = Intrinsic clearance in human liver microsomes at 1 uM up to 30 mins by LC-MS/MS analysis; assay type: ADME; conditions: read-out: CLH
[35] = AUC (0 to infinity) in Wistar rat at 10 mg/kg, po; assay type: ADME, organism-based; design: time infinity, dose 10 mg/kg, route oral; conditions: plasma; how it was run: as §2
[36] = Permeability of the compound from apical to basolateral side in human Caco2 cells; assay type: ADME, cell-based; conditions: Caco-2, read-out: permeability
[37] = test system: Mycobacterium tuberculosis; experiment: Antimycobacterial activity against Mycobacterium tuberculosis H37Rv at >MIC after 21 to 28 days; assay type: functional
[38] = test system: Mycobacterium tuberculosis; experiment: Antimycobacterial activity against Mycobacterium tuberculosis H37Rv after 5 days by standard microdilution method; assay type: functional; conditions: 120 h
Haemophilus influenzae [39] = experiment: Antimicrobial activity against Haemophilus influenzae ARC158 at 100 uM; assay type: functional, organism-based; how it was run: as §1
[40] = Solubility of the compound in 0.1 M phosphate buffer at pH 7.4 after 24 hrs by UV and MS analysis; assay type: physicochemical
[41] = Elimination half life in Wistar rat at 2 mg/kg, iv; assay type: ADME, organism-based; design: dose 2 mg/kg, route intravenous; conditions: in vivo, read-out: beta t1/2 (converted); how it was run: as §2

Chain of Voltage-gated inwardly rectifying potassium channel KCNH2 (Q12809 whole entry): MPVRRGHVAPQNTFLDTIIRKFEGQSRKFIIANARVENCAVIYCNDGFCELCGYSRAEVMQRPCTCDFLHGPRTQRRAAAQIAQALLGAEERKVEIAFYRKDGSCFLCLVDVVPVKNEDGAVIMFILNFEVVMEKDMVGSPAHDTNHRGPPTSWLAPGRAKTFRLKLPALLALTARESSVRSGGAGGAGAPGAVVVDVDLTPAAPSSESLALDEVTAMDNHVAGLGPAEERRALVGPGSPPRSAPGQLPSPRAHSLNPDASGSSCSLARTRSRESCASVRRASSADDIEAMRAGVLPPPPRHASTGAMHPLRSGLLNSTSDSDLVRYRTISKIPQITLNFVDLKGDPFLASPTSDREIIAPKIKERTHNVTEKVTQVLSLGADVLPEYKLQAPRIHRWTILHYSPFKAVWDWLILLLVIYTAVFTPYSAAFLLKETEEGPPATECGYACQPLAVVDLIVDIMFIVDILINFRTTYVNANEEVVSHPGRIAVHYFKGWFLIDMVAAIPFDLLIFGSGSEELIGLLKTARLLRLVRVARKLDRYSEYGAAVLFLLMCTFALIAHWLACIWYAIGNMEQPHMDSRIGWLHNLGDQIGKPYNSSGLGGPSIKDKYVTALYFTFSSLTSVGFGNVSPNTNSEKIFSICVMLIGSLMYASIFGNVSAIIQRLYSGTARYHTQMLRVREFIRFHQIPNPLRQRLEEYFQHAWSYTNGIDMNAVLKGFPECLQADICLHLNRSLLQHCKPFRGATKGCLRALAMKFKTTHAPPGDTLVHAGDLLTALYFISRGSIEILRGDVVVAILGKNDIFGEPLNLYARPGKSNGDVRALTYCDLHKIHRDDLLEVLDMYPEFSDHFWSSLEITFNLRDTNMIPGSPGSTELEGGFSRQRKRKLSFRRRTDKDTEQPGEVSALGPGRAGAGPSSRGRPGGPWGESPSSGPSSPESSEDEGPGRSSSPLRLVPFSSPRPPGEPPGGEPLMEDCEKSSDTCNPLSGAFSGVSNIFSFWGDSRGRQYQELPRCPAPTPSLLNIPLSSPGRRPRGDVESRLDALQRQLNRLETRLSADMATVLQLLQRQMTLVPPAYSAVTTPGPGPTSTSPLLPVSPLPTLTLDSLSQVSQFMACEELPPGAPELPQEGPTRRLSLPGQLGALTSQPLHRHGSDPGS

Cn1ncc(C(=O)N2CCC(Nc3cc(=O)[nH]c4cc(F)c(F)cc34)CC2)c1Cl
MCC at 72 h [1]: > 100 µM | fraction unbound at 18 h, 20 µM [2]: 0.4 | MIC [3]: 0.4 µM (≈ 0.169 µg/mL) | Activity (Pseudomonas aeruginosa [4]): inactive | Activity (Candida albicans): inactive | Activity (Escherichia coli [5]): inactive | Papp B→A [6]: 11 ×10⁻⁶ cm/s | IC50 [7]: 0.006 µM | logD [8]: 2.2 | Cmax [9]: 20 nM | LCK [10]: 3 | Kdiss [11]: 0.00011 s⁻¹ | LCK [12]: 4 | hepatocyte CLint at 1 µM [13]: 2.4 µL/min/1e6 cells | IC50 [14]: > 100 µM | IC80 [15]: > 100 µM | Activity (Escherichia coli [16]): inactive | MIC [17]: 0.4 µM (≈ 0.169 µg/mL) | C0 [18]: 4900 nM | Activity [19]: inactive | Activity (Klebsiella pneumoniae): inactive | clearance [20]: 34.4 mL/min/kg | Activity (Pseudomonas aeruginosa [21]): inactive | AUC(0-inf) [22]: 1.2 µM·h | Activity (Staphylococcus aureus): inactive | MIC [23]: > 50 µM | T1/2 [24]: 1.75 h | Activity [25]: inactive | half-life [26]: 1.1 h | IC50 [27]: > 10 µM | Vd [28]: 0.9 L/kg | MIC [29]: 0.4 µM (≈ 0.169 µg/mL) | bioavailability [30]: 0.3% | Activity (Haemophilus influenzae [31]): inactive | Activity (Streptococcus pneumoniae): inactive | TIME [32]: 2.53 h | fold change (FC) [33]: > 143 | microsomal CLint at 1 µM [34]: 12.5 µL/min/mg | AUC(0-inf) [35]: 0.04 µM·h | Papp A→B [36]: 0.2 ×10⁻⁶ cm/s | MBC [37]: 0.8 µM (≈ 0.337 µg/mL) | MIC [38]: 0.4 µM (≈ 0.169 µg/mL) | Activity (Haemophilus influenzae [39]): inactive | solubility at 24 h [40]: 26 µM (≈ 11 µg/mL) | half-life [41]: 0.5 h
